We go through 12 molecules from ChEMBL document CHEMBL4152227, “Targeting mitochondria: Esters of rhodamine B with triterpenoids are mitocanic triggers of apoptosis” (Eur J Med Chem, 2018).

The source made the active and inactive calls.

The subject of one series is FaDu. In words: Cytotoxicity against human FADU cells after 96 hrs by SRB assay. The class given is functional, cell-based. An outline of the steps:
(§1)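 Sulforhodamine B colorimetric assay after 96 h of treatment. EC50 values in µM are averaged from three independent experiments, each run in triplicate, with a 95% confidence interval. The assay cut-off is 30 µM.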
(The SRB assay estimates cell density from bound dye.)

For series [1], the system named is A2780. In words: Cytotoxicity against human A2780 cells after 96 hrs by SRB assay. To be noted: A2780, 96 h. The class given is functional, cell-based. An outline of the steps: as §1
For the next series, the system named is HT-29. The series can be described thus: Cytotoxicity against human HT-29 cells after 96 hrs by SRB assay. The class given is functional, cell-based. The conditions noted are these: HT-29, 96 h. The gist of the method:
as §1

In the next series the test system is MCF7. The series can be described thus: Cytotoxicity against human MCF7 cells after 96 hrs by SRB assay. The class given is functional, cell-based. To be noted: MCF7, 96 h. An outline of the steps: as §1
Another series has as its system NIH3T3. In words: Cytotoxicity against mouse NIH/3T3 cells after 96 hrs by SRB assay. The class given is cell-based. To be noted: NIH3T3, 96 h. The gist of the method: as §1
Another series relates to SW-1736. The series can be described thus: Cytotoxicity against human SW1736 cells after 96 hrs by SRB assay. It counts as functional, cell-based. The conditions noted are these: SW-1736, 96 h. The gist of the method:
as §1

Series [2] can be described thus: Drug uptake in nucleus of human A2780 cells at 200 nM after 24 hrs by rhodamine 123 staining based fluorescence microscopy. The class given is ADME, subcellular. To be noted: a2780, 24 h, 0.2 µM. An outline of the steps:
(§2)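 A2780 ovarian carcinoma cells were incubated 24 h with 200 nM compound, then double-stained with rhodamine 123 (mitochondria, green) and Hoechst 33342 (nuclei). Fluorescence microscopy localized the compound's own red fluorescence by overlay with the rhodamine 123 and Hoechst channels. Bright-field images were also taken.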

Series [3] is described as follows: Drug uptake in mitochondria of human A2780 cells at 200 nM after 24 hrs by rhodamine 123 staining based fluorescence microscopy. It counts as ADME. The conditions noted are these: a2780, 24 h, 0.2 µM. An outline of the steps:
as §2

For series [4], the system named is A2780. The series can be described thus: Induction of apoptosis in human A2780 cells assessed as crescent-shaped nuclei at 200 nM after 24 hrs by Hoechst 33342 staining based fluorescence microscopy. It counts as functional, cell-based.
Series [5] deals with A2780. The series can be described thus: Induction of apoptosis in human A2780 cells assessed as incipient membrane blebbing at 200 nM after 24 hrs. It counts as functional, cell-based.

The term EC50 denotes the concentration needed to bring the measured effect to its halfway point. The low end stands for higher potency in that assay, the high end for lower potency in that assay. Take `CCN(CC)c1ccc2c(-c3ccccc3C(=O)O[C@H]3CC[C@]4(C)[C@H]5CC=C6[C@@H]7[C@@H](C)[C@H](C)CC[C@]7(C(=O)OC)CC[C@@]6(C)[C@]5(C)CC[C@H]4C3(C)C)c3ccc(=[N+](CC)CC)cc-3oc2c1`: the concentration giving a half-maximal response (EC50) in the series on FaDu came out at 1960 nM; in the series with A2780 [1], 1750 nM; in the series on HT-29, 1850 nM; with MCF7, 1830 nM; in the series with NIH3T3 it was 1840 nM; in the series on SW-1736, 1720 nM.

Take `CCN(CC)c1ccc2c(-c3ccccc3C(=O)O[C@H]3CC[C@]4(C)[C@H]5CC=C6[C@@H]7CC(C)(C)CC[C@]7(C(=O)NCc7ccccc7)CC[C@@]6(C)[C@]5(C)CC[C@H]4C3(C)C)c3ccc(=[N+](CC)CC)cc-3oc2c1`: the EC50 was 500 nM in the series with FaDu; 320 nM in the series with A2780 [1]; 460 nM in the series with HT-29; 360 nM in the series with MCF7; 400 nM in the series with NIH3T3; 270 nM in the series with SW-1736.

In the case of `CCN(CC)c1ccc2c(-c3ccccc3C(=O)O[C@H]3CC[C@]4(C)[C@H]5C(=O)C=C6[C@@H]7C[C@@](C)(C(=O)OC)CC[C@]7(C)CC[C@@]6(C)[C@]5(C)CC[C@H]4C3(C)C)c3ccc(=[N+](CC)CC)cc-3oc2c1`, the EC50 turned out to be 190 nM in the series with FaDu; 80 nM in the series with A2780 [1]; 150 nM in the series on HT-29; 180 nM in the series on MCF7; 200 nM in the series on NIH3T3; 150 nM in the series with SW-1736.

On to `CCN(CC)c1ccc2c(-c3ccccc3C(=O)O[C@H]3CC[C@]4(C)[C@H]5CC=C6[C@@H]7CC(C)(C)CC[C@]7(C(=O)OCc7ccccc7)CC[C@@]6(C)[C@]5(C)CC[C@H]4C3(C)C)c3ccc(=[N+](CC)CC)cc-3oc2c1`, for which the half-maximal effective concentration (EC50) in the series with FaDu amounted to 9120 nM; with A2780 [1], 3350 nM; in the series with HT-29, 8900 nM; in the series on MCF7 it was 9400 nM; in the series with NIH3T3, 11200 nM; with SW-1736, 9050 nM.

On to `C=C(C)[C@@H]1CC[C@]2(C(=O)OC)CC[C@]3(C)[C@H](CC[C@@H]4[C@@]5(C)CC[C@H](OC(=O)c6ccccc6-c6c7ccc(=[N+](CC)CC)cc-7oc7cc(N(CC)CC)ccc67)C(C)(C)[C@@H]5CC[C@]43C)[C@H]12`, for which the concentration giving a half-maximal response (EC50) in the series on FaDu was found to be 1290 nM; in the series on A2780 [1], 420 nM; in the series on HT-29 it was 610 nM; with MCF7, 810 nM; with NIH3T3 it was 1770 nM; with SW-1736, 740 nM.

For the molecule `CCN(CC)c1ccc2c(-c3ccccc3C(=O)O[C@H]3CC[C@]4(C)[C@H]5CC=C6[C@@H]7[C@@H](C)[C@H](C)CC[C@]7(C(=O)NCc7ccccc7)CC[C@@]6(C)[C@]5(C)CC[C@H]4C3(C)C)c3ccc(=[N+](CC)CC)cc-3oc2c1`, the EC50 in the series on FaDu amounted to 440 nM; in the series on A2780 [1] it was 340 nM; in the series with HT-29, 450 nM; with MCF7, 300 nM; in the series on NIH3T3, 370 nM; in the series on SW-1736, 240 nM.

On to `C=C(C)[C@@H]1CC[C@]2(C(=O)NCc3ccccc3)CC[C@]3(C)[C@H](CC[C@@H]4[C@@]5(C)CC[C@H](OC(=O)c6ccccc6-c6c7ccc(=[N+](CC)CC)cc-7oc7cc(N(CC)CC)ccc67)C(C)(C)[C@@H]5CC[C@]43C)[C@H]12`, for which the EC50 stood at 540 nM in the series with FaDu; 310 nM in the series with A2780 [1]; 530 nM in the series on HT-29; 470 nM in the series with MCF7; 540 nM in the series on NIH3T3; 450 nM with SW-1736.

As to `CCN(CC)c1ccc2c(-c3ccccc3C(=O)O[C@H]3CC[C@]4(C)[C@H]5C(=O)C=C6[C@@H]7C[C@@](C)(C(=O)NCc8ccccc8)CC[C@]7(C)CC[C@@]6(C)[C@]5(C)CC[C@H]4C3(C)C)c3ccc(=[N+](CC)CC)cc-3oc2c1.[Cl-]`, the EC50 came to 60 nM in the series on FaDu; 20 nM in the series on A2780 [1]; 60 nM with HT-29; 40 nM in the series with MCF7; 80 nM with NIH3T3; 40 nM in the series on SW-1736. The Drug uptake entry in series [2] was “Not Active”; in [3], “Active”. Moreover, the outcome with A2780 [4] and with A2780 [5] was Active.

Take `CCN(CC)c1ccc2c(-c3ccccc3C(=O)O[C@H]3CC[C@]4(C)[C@H]5CC=C6[C@@H]7[C@@H](C)[C@H](C)CC[C@]7(C(=O)OCc7ccccc7)CC[C@@]6(C)[C@]5(C)CC[C@H]4C3(C)C)c3ccc(=[N+](CC)CC)cc-3oc2c1`: the EC50 in the series on FaDu stood at 15800 nM; in the series with A2780 [1] it was 10100 nM; in the series on HT-29, 11400 nM; in the series with MCF7, 13800 nM; in the series on NIH3T3, 15400 nM; in the series with SW-1736, 12700 nM.

Consider `CCN(CC)c1ccc2c(-c3ccccc3C(=O)O[C@H]3CC[C@]4(C)[C@H]5C(=O)C=C6[C@@H]7C[C@@](C)(C(=O)OCc8ccccc8)CC[C@]7(C)CC[C@@]6(C)[C@]5(C)CC[C@H]4C3(C)C)c3ccc(=[N+](CC)CC)cc-3oc2c1`, for which the EC50 amounted to 1540 nM with FaDu; 900 nM in the series on A2780 [1]; 1420 nM with HT-29; 1470 nM with MCF7; 1280 nM in the series with NIH3T3; 1130 nM in the series with SW-1736.

`CCN(CC)c1ccc2c(-c3ccccc3C(=O)O[C@H]3CC[C@]4(C)[C@H]5CC=C6[C@@H]7CC(C)(C)CC[C@]7(C(=O)OC)CC[C@@]6(C)[C@]5(C)CC[C@H]4C3(C)C)c3ccc(=[N+](CC)CC)cc-3oc2c1`: the EC50 in the series on FaDu was determined as 1990 nM; in the series with A2780 [1] it was 1140 nM; with HT-29, 2750 nM; with MCF7 it was 2310 nM; in the series with NIH3T3, 2630 nM; in the series with SW-1736 it was 1760 nM.

`C=C(C)[C@@H]1CC[C@]2(C(=O)OCc3ccccc3)CC[C@]3(C)[C@H](CC[C@@H]4[C@@]5(C)CC[C@H](OC(=O)c6ccccc6-c6c7ccc(=[N+](CC)CC)cc-7oc7cc(N(CC)CC)ccc67)C(C)(C)[C@@H]5CC[C@]43C)[C@H]12`: the EC50 turned out to be 7590 nM in the series on FaDu; 3360 nM in the series on A2780 [1]; 5330 nM with HT-29; 5050 nM with MCF7; 8040 nM in the series with NIH3T3; 6430 nM in the series on SW-1736.
